Test results: ChEMBL document CHEMBL3098104, “Design, synthesis and preliminary SAR studies of novel N-arylmethyl substituted piperidine-linked aniline derivatives as potent HIV-1 NNRTIs” (Bioorg Med Chem, 2014)

Assays:
[1] = system: Human immunodeficiency virus 1; assay: Fold resistance, ratio of EC50 for HIV1 RES056 expressing K103N/Y181C mutant infected in human MT4 cells to EC50 for wild-type HIV1 3B infected in human MT4 cells; type: functional
Summary of the method: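 MTT protection assay in MT-4 cells run in parallel against the K103N/Y181C double mutant (RES056) and wild-type IIIB. Viability read 5 days after infection. Fold resistance = EC50 against the mutant divided by EC50 against IIIB. Median of two or three parallel assays.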

[2] = Selectivity index, ratio of CC50 for human MT4 cells to EC50 for HIV1 RES056 harboring reverse transcriptase K103N/Y181C mutant infected in human MT4 cells; type: toxicity, cell-based; settings: read-out: Ratio CC50/EC50
Summary of the method: (§1)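 MT-4 cells pelleted 5 min at 1000 rpm, resuspended at 6 × 10^5 cells/ml and plated. Compounds added from 10× stocks at the start, in triplicate wells, to HIV-infected and mock-infected cells in parallel. Viability read by MTT 5 days after infection. EC50 is 50% protection from virus-induced cytotoxicity. CC50 is 50% loss of viability in mock-infected cells. SI = CC50/EC50. Median of two or three parallel assays.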

[3] = Selectivity index, ratio of CC50 for human MT4 cells to EC50 for HIV1 3B infected in human MT4 cells; type: toxicity, cell-based; settings: read-out: Ratio CC50/EC50
Summary of the method: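 MT-4 cells at 6 × 10^5 cells/ml, in triplicate wells, infected with HIV-1 IIIB or mock-infected. Compounds added from 10× stocks at the start of infection. MTT viability read on day 5. SI = CC50 (mock-infected cells) / EC50 (IIIB). Median of two or three parallel assays.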

[4] = system: Human immunodeficiency virus 2; assay: Antiviral activity against HIV2 ROD infected in human MT4 cells assessed as inhibition of viral cytopathicity after 5 days by MTT assay; type: functional, organism-based; settings: Human immunodeficiency virus 2, ISOLATE ROD, MT4, 120 h
Summary of the method: (§2)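 HIV-infected MT-4 cells were compared with mock-infected wells in triplicate. Exponentially growing cells were pelleted for 5 min at 1000 rpm and resuspended at 6 × 10^5 cells/ml. Compound was added at the start of infection from stocks at 10× final concentration. Viability was read by MTT five days post-infection. EC50 is the concentration giving 50% protection against virus-induced cytotoxicity, taken as the median of two or three parallel assays.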

[5] = Cytotoxicity against human MT4 cells assessed as cell viability after 5 days by MTT assay; type: cell-based
Summary of the method: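 Mock-infected MT-4 cells, from exponentially growing cultures pelleted and resuspended at 6 × 10^5 cells/ml, were run in triplicate wells alongside the infected series. Compound was added from 10× stocks at the start of the experiment. Viability was read by MTT after five days. CC50 is the concentration that lowers viability by 50%, taken as the median of two or three parallel assays.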

[6] = system: Human immunodeficiency virus 1; assay: Antiviral activity against HIV1 RES056 harboring reverse transcriptase K103N/Y181C mutant infected in human MT4 cells assessed as inhibition of viral cytopathicity after 5 days by MTT assay; type: functional, organism-based; settings: Human immunodeficiency virus 1, RES056, MT4, 120 h; summary of the method: as §1
[7] = system: Human immunodeficiency virus 1; assay: Antiviral activity against wild-type HIV1 3B infected in human MT4 cells assessed as inhibition of viral cytopathicity after 5 days by MTT assay; type: functional, organism-based; settings: Human immunodeficiency virus 1, 3B, MT4, 120 h; summary of the method: as §2
[8] = molecular target: Human immunodeficiency virus type 1 reverse transcriptase (Human immunodeficiency virus 1, UniProt Q72547); assay: Inhibition of wild-type HIV1 reverse transcriptase assessed as incorporation of biotin-labeled dUTP
Summary of the method: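 HIV-1 RT enzyme assay with poly(A)·oligo(dT)15 as template-primer. Incorporation of digoxigenin- and biotin-labeled dUTP into DNA was read colorimetrically with the peroxidase substrate ABTS.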

SMILES | Ratio EC50 [1] | selectivity ratio [2] | selectivity ratio [3] | EC50 [4] | CC50 at 120 h [5] | EC50 [6] | EC50 [7] | IC50 [8]
Cc1cc(C)c(Oc2ccc([N+](=O)[O-])c(NC3CCN(Cc4ccc(S(N)(=O)=O)cc4)CC3)c2)c(C)c1 | >615 | < 1 | 615 | > 22 µM | 22 µM | > 22 µM | 0.036 µM | 
CC(=O)Nc1ccc(Oc2c(C)cc(C#N)cc2C)cc1NC1CCN(Cc2ccc(S(N)(=O)=O)cc2)CC1 |  |  |  | > 228 µM | > 228 µM |  | > 228 µM | 
Cc1cc(C#N)cc(C)c1Oc1ccc([N+](=O)[O-])c(NC2CCN(Cc3ccc([N+](=O)[O-])cc3)CC2)c1 | >269 | < 1 | 269 | > 182 µM | 182 µM | > 182 µM | 0.67 µM | 
Cc1cc(C#N)cc(C)c1Oc1ccc([N+](=O)[O-])c(NC2CCN(Cc3ccc(S(C)(=O)=O)cc3)CC2)c1 | >10770 |  | > 10800 | > 234 µM | > 234 µM | > 234 µM | 0.022 µM | 0.36 µM
Cc1cc(C)c(Oc2ccc([N+](=O)[O-])c(NC3CCN(Cc4ccccc4)CC3)c2)c(C)c1 | >37 | < 1 | 37 | > 25 µM | 25 µM | > 25 µM | 0.66 µM | 
Cc1cc(C#N)cc(C)c1Oc1ccc(N)c(NC2CCN(Cc3ccc(S(N)(=O)=O)cc3)CC2)c1.Cl | 114 | 4.4 | 505 | > 22 µM | 22 µM | 4.8 µM | 0.043 µM | 
Cc1cc(C#N)cc(C)c1Oc1ccc([N+](=O)[O-])c(NC2CCN(Cc3ccc(C(=O)O)cc3)CC2)c1 | >159 | < 1 | 159 | > 30 µM | 30 µM | > 30 µM | 0.19 µM | 
Cc1cc(C)c(Oc2ccc([N+](=O)[O-])c(NC3CCN(Cc4ccncc4)CC3)c2)c(C)c1 | >258 | < 1 | 258 | > 21 µM | 21 µM | > 21 µM | 0.082 µM | 
COC(=O)c1ccc(CN2CCC(Nc3cc(Oc4c(C)cc(C#N)cc4C)ccc3[N+](=O)[O-])CC2)cc1 | >1208 |  | ≥ 1210 | > 160 µM | ≥ 160 µM | > 160 µM | 0.13 µM | 
Cc1cc(C)c(Oc2ccc([N+](=O)[O-])c(NC3CCN(Cc4ccc(C(N)=O)cc4)CC3)c2)c(C)c1 | >457 | < 1 | 457 | > 27 µM | 27 µM | > 27 µM | 0.059 µM | 
Cc1cc(C)c(Oc2ccc([N+](=O)[O-])c(NC3CCN(Cc4ccc(C(=O)O)cc4)CC3)c2)c(C)c1 | >161 | < 1 | 161 | > 35 µM | 35 µM | > 35 µM | 0.22 µM | 
CC(C)Nc1cccnc1N1CCN(C(=O)c2cc3cc(NS(C)(=O)=O)ccc3[nH]2)CC1 [DELAVIRDINE] | >277 |  | > 277 |  | > 36 µM | > 36 µM |  | 
Cc1cc(C#N)cc(C)c1Oc1ccc([N+](=O)[O-])c(NC2CCN(Cc3ccc(C(N)=O)cc3)CC2)c1 | >430 | < 1 | 430 | > 27 µM | 27 µM | > 27 µM | 0.062 µM | 
CC(=O)c1ccc(CN2CCC(Nc3cc(Oc4c(C)cc(C#N)cc4C)ccc3[N+](=O)[O-])CC2)cc1 | >1630 |  | > 1630 | > 251 µM | > 251 µM | > 251 µM | 0.15 µM | 
CC(=O)c1ccc(CN2CCC(Nc3cc(Oc4c(C)cc(C)cc4C)ccc3[N+](=O)[O-])CC2)cc1 | >1312 | < 1 | 1310 | > 138 µM | 138 µM | > 138 µM | 0.11 µM | 
Cc1cc(C)c(Oc2ccc([N+](=O)[O-])c(NC3CCN(Cc4ccc(CO)cc4)CC3)c2)c(C)c1 | >255 | < 1 | 255 | > 25 µM | 25 µM | > 25 µM | 0.096 µM | 
Cc1cc(C#N)cc(C)c1Oc1ccc([N+](=O)[O-])c(NC2CCN(Cc3ccc(S(N)(=O)=O)cc3)CC2)c1 | >782 | < 1 | 782 | > 23 µM | 23 µM | > 23 µM | 0.029 µM | 
Cc1cc(C#N)cc(C)c1Oc1ccc([N+](=O)[O-])c(NC2CCN(Cc3ccncc3)CC2)c1 | >336 | < 1 | 336 | > 19 µM | 19 µM | > 19 µM | 0.056 µM | 
Cc1cc(C)c(Oc2ccc([N+](=O)[O-])c(NC3CCN(Cc4ccc([N+](=O)[O-])cc4)CC3)c2)c(C)c1 | >70 | < 1 | 70 | > 147 µM | 147 µM | > 147 µM | 2.1 µM | 
Cc1cc(C#N)cc(C)c1Oc1ccc([N+](=O)[O-])c(NC2CCN(Cc3ccccc3)CC2)c1 | >4.4 | < 1 | 4.4 | > 2.8 µM | 2.8 µM | > 2.8 µM | 0.63 µM | 
Cc1cc(C)c(Oc2ccc([N+](=O)[O-])c(NC3CCN(Cc4ccc(S(C)(=O)=O)cc4)CC3)c2)c(C)c1 | >5895 | < 1 | 5900 | > 158 µM | 158 µM | > 158 µM | 0.027 µM | 
O=C1Nc2ccc(Cl)cc2[C@@](C#CC2CC2)(C(F)(F)F)O1 [EFAVIRENZ] | 70 | > 12 | > 855 |  | > 6.3 µM |  | 0.0074 µM | 
O=c1[nH]cnc2c1ncn2[C@H]1CC[C@@H](CO)O1 [DIDANOSINE] |  | > 12 | > 11 | 18 µM | > 212 µM |  | 19 µM | 
COC(=O)c1ccc(CN2CCC(Nc3cc(Oc4c(C)cc(C)cc4C)ccc3[N+](=O)[O-])CC2)cc1 | >246 |  | > 246 | > 248 µM | > 248 µM | > 248 µM | 1 µM | 
Cc1cc(C#N)cc(C)c1Oc1ccc([N+](=O)[O-])c(NC2CCN(Cc3ccc(CO)cc3)CC2)c1 | >80 | < 1 | 80 | > 11 µM | 11 µM | > 11 µM | 0.14 µM | 
Cc1cn([C@H]2C[C@H](N=[N+]=[N-])[C@@H](CO)O2)c(=O)[nH]c1=O [ZIDOVUDINE] |  | > 12600 | > 13100 | 0.0057 µM | > 94 µM | 0.0074 µM | 0.0072 µM | 
